# Assay outcomes: PubChem, The Scripps Research Institute Molecular Screening Center
# In the library only some 1.2% were active in any assay of this set; here they are far more common.
# procasp7 counter: procaspase-7 activators, primary screen, counter-screen for procaspase-3 activator project, biochemical, absorbance, HTS, human; AID 463210, 2010; recombinant procaspase-7, Ac-DEVD-pNA absorbance 405 nm; D23A/D198A/D206A triple mutant, cannot self-cleave; scale: DMSO 0, 5 µM enzyme 100; Caspase-7 (Homo sapiens), P55210; activation, % at 8.5 µM; hit rate 0.093% among 330,000;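 active means percent activation above the screen-wide mean plus 3 SD, cut at about 25% in these data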
#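 Assay system: Uncleavable procaspase-7 mutant enzyme / Input: 2 µM procaspase-7 mutant as dispensed / Dosing: single nominal 8.5 µM compound dose, 0.8% DMSO final / Timing: 1 h enzyme–compound preincubation and 2 h substrate reaction, both 25 °C / Detection: p-Nitroaniline absorbance at 405 nm, read at 0 and 120 min / Replication: singlicate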
# PP5 inh: PP5 phosphatase inhibitors, primary screen, biochemical, fluorescence; Serine/threonine-protein phosphatase 5 (Homo sapiens), P53041; purified PP5c, OMFP substrate fluorescence; inhibition, % at 6.7 µM; hit rate 0.18% among 320,000;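 active means inhibition above the campaign's mean inhibition across all tested compounds plus 3 SD, cut at about 9.5% in these data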;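 further: 0% = DMSO only and 100% = 100 µM cantharidin control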
# PP1 counter: PP1-alpha phosphatase inhibitors, primary screen, counter-screen for PP5 inhibitor project, biochemical, fluorescence, OMFP substrate, single point. Serine/threonine-protein phosphatase PP1-alpha catalytic subunit (Homo sapiens), P62136. purified PP1alpha. inhibition, % at 6.7 µM. hit rate 0.9% among 320,000. AID 2235, 2010;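 active means inhibition above the mean inhibition of all tested compounds plus 3 SD, computed separately for each screening campaign, cut at about 15% in these data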
# Target sequence (P62136 whole entry, looked up): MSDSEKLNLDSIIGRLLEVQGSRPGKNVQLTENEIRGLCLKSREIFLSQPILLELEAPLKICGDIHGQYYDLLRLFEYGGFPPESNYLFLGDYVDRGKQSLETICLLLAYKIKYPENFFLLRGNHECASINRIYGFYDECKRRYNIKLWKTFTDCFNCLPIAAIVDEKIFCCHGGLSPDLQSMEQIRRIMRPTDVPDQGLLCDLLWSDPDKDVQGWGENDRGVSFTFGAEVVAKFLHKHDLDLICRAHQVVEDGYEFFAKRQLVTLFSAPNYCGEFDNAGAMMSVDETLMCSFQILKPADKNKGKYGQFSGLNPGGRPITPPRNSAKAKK
# procasp3 activ: activators of human procaspase-3 D3A mutant, primary screen, biochemical, absorbance, PC-3 D3A mutant, single concentration; AID 463141, 2010; hit rate 0.11% among 330,000; recombinant procaspase-3 D3A, Ac-DEVD-pNA absorbance 405 nm; activation, % at 8.5 µM; Caspase-3 (Homo sapiens), P42574;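 active means activation above the mean of all tested compounds plus 3 SD, cut at about 21% in these data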;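 further: 0% = DMSO alone and 100% = DMSO wells spiked with extra 5 µM PC-3 D3A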
#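 material = Procaspase-3 D3A mutant | probe or stimulus = Ac-DEVD-pNA | compound = single dose, 8.5 µM nominal compound, 0.8% DMSO | timing = 1 h preincubation, 2 h reaction | measured by = 405 nm absorbance of p-nitroaniline, reads at 0 and 120 min | benchmarks = DMSO-only low control, 5 µM PC-3 D3A high control | repeats = singlicate, each compound tested once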
# PC3 D3A act: procaspase-3 activators, counter-screen for dual procaspase-3/7 activator project, biochemical, absorbance, PC-3 D3A mutant, human. recombinant PC-3 D3A, Ac-DEVD-pNA absorbance 405 nm; aspartates 9, 28, 175 changed to alanine; 100% = enzyme control. shares compounds with procasp7 counter. activation, % at 8.5 µM. 290 tested, under 10 active;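 active means mean percent activation across triplicates above a set limit taken from the earlier primary procaspase-3 screen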;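 further: 0% = DMSO wells and 100% = DMSO wells with 5 µM added PC-3 D3A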
# PC7 dual conf: activation of procaspase-7 enzyme – biochemical, absorbance, human, dual procaspase-3/-7 activator project, confirmation; shares compounds with procasp7 counter; recombinant procaspase-7, Ac-DEVD-pNA absorbance 405 nm; D23A/D198A/D206A mutant that cannot self-cleave; activation, % at 8.5 µM; 290 tested, under 10 active; AID 493115, 2011;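 active means mean activation above a set limit carried over from the earlier primary screen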;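 further: 0% = DMSO only and 100% = DMSO with added 5 µM PC-7 enzyme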
# An asterisk follows results filed as active; x = no result given.
SMILES,procasp7 counter,PP5 inh,PP1 counter,procasp3 activ,PC3 D3A act,PC7 dual conf
COc1ccc(C2CC(c3cccc(C(F)(F)F)c3)=NN2c2ccc(S(N)(=O)=O)cc2)cc1 (stereo unspecified),53*,x,x,44*,-30,-35
COc1ccc(N(Cc2cc(=O)[nH]c3ccccc23)C(=O)CCl)cc1,6,2,-3,1,x,x
CCCCCn1c(-c2ccco2)nc2nc3ccccc3nc21,7,5,3,5,x,x
O=[N+]([O-])c1ccc(/C=C/c2ccc3cccc([N+](=O)[O-])c3n2)cc1,-11,-7,7,-4,x,x
COc1ccc(-c2cc(C(=O)OC3CCOC3=O)c3ccccc3n2)cc1OC (stereo unspecified),28*,2,-2,27*,15,10
C=CCNC(=S)N/N=C/c1ccc(N(CC)Cc2ccccc2)cc1,37*,5,10,24*,-19,-14
O=c1c2ccccc2oc2c1oc1ccccc12,6,x,x,0,x,x
Cc1cccc(C)c1-n1c(C)cc(/C=N/NC(N)=S)c1C,-13,2,4,-1,x,x
COc1cccc(N(C(=O)c2snc(C(N)=O)c2N)C(C(=O)NCc2ccccc2)c2ccc(O)cc2)c1 (stereo unspecified),79*,4,4,33*,-4,-11
COc1ccc(N(C(=O)c2snc(C(N)=O)c2N)C(C(=O)NCc2ccc(F)cc2)c2ccc(C)o2)c(OC)c1 (stereo unspecified),26*,4,3,5,2,2
CCOc1ccccc1N1CCN(C(=O)CN2C(=O)NC3(CCCC3)C2=O)CC1,2,0,0,1,x,x
CCN1CCN(c2nc3sc4c(c3c(=O)n2-c2ccc(OC)cc2)CCCCC4)CC1,11,0,-1,3,x,x
COC(=O)c1ccc(CNCC(O)COc2ccc(-c3ccccc3)cc2)cc1 (stereo unspecified),-1,5,8,5,x,x
COc1ccc(N(C(=O)c2ccncc2)S(=O)(=O)c2ccc3c4c(cccc24)C(=O)N3C)cc1,32*,3,-1,-4,-28,-34
COC(=O)C1C(O)=C(C=Nc2ccc(N)cc2)C(=O)CC1(C)C (stereo unspecified),36*,2,1,11,3,0
S=C(NC1CCCC1)N1CCOCC1,-4,0,-1,1,x,x
CCOC(=O)C1=C(CSc2nc(CC)c(C)cc2C#N)OC(N)=C(C#N)C1c1ccc(OC)cc1 (stereo unspecified),-23,6,6,-15,x,x
O=C(c1cc2c(s1)-c1ccccc1OC2)N1CCc2ccccc2C1,27*,3,0,12,3,2
Cc1cc2c(c(=O)n1C)C(Cc1ccccc1)C(C#N)=C(N)O2 (stereo unspecified),47*,2,-2,38*,-27,-35
CC(C)OC(=O)CC(=O)CSc1nc2c(cc1C#N)CCCCCC2,75*,4,0,62*,-29,-27
O=c1[nH]c(N/N=C\c2ccc3c(c2)OCO3)nc2ccccc12,28*,4,1,24*,1,-3
CSc1nc(C)cc(-c2cc(C(=O)Nc3ccccc3)on2)n1,9,2,-2,-1,x,x
CC1(C)C(=O)CC[C@@]2(C)[C@H]1CC[C@@]1(C)CC3=C(CC[C@@H]12)[C@@]1(C)CCC(=O)C(C)(C)[C@@H]1CC3,5,2,3,0,x,x
COc1cc2c(cc1OC)C(C)N(C(=O)c1cc3c(s1)-c1ccccc1OC3)CC2 (stereo unspecified),37*,2,-1,26*,13,11
O=C(NC1CCCCC1)c1nn2c(C(F)(F)F)cc(-c3ccco3)nc2c1Br,5,0,3,0,x,x
